FLuc stim CS = firefly luciferase counter-screen for stimulation assays; P08659; AID 1027; activation factor at 10 µM; 200,000 tested, under 10 active; ATPlite luciferase biochemical, luminescence, 10 min; 0 = ATP-free wells, 1 = DMSO control;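 active = luciferase activation factor, scaled between plate controls, of at least 2 with compound at 10 µM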
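Material: Luciferase/luciferin reagent mix; Doses: test compounds dosed from 2 mM stocks in 100% DMSO; Schedule: 10 min incubation after luciferase reagent addition, room temperature; Measured by: luminescence from luciferase reaction; Read-out: luminescence gain marking luciferase activators.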
FLuc inh counter = Photinus pyralis luciferase inhibition counter-screen. P08659. ATPLite firefly luciferase biochemical luminescence, 10 min. AID 1006. 200,000 tested, 1.5% active. inhibition, % at 10 µM;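 active = inhibition above about 50% when tested at 10 µM, limit read from the data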
PPC-1+TRAIL kill = compounds killing PPC-1 cancer cells with TRAIL present (potentiator screen, no TRAIL-free arm); 220,000 tested, 0.41% active; cell killing (% activity), % at 4 µM or 5 µM; PPC-1 cells + TRAIL, ATPLite viability luminescence;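 active = cell killing above 50% in the first pass at 4 µM, then a duplicate retest at 5 µM averaging 50% or more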
TRAIL sens C8 = sensitizes caspase-8 expressing cells to TRAIL; NB7+C8 cells + TRAIL, ATPlite viability luminescence; inhibition (viability loss, TRAIL sensitization), % at 10 µM; 360,000 tested, 1% active;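 active = compounds causing at least 50% loss of cell viability in the single-dose screen, relative to plate controls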
HSP90 refold inh = HSP90 refolding inhibition in rabbit reticulocyte lysate; luciferase refolding luminescence, 3 h; inhibition, % at 5.6 µM; 290,000 tested, 0.91% active; AID 1789;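 active = inhibition above the screen-wide mean plus 3 SD, computed separately per campaign, cut at about 16% in these data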;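 also: inhibitors lower the luminescence because luciferase stays unfolded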
A number is an active result; . = inactive; / = no result given. Hits are enriched below; roughly 2% of the tested compounds scored in any of these assays.

SMILES	FLuc stim CS	FLuc inh counter	PPC-1+TRAIL kill	TRAIL sens C8	HSP90 refold inh
CC(=O)Nc1cc(-c2ccccc2Cl)cn2c(-c3ccc(S(C)(=O)=O)cc3)cnc12	/	/	/	.	/
CC(=O)N1CCc2cc(NC(=O)c3ccc(C)cc3)ccc21	.	73	.	.	.
Oc1ccc(-c2csc(-c3cccnc3)n2)c(O)c1	.	53	.	.	.
c1ccc(CN=C2NN=C(c3cc4ccccc4o3)CS2)cc1	.	.	.	.	.
Cc1noc(C)c1C(=O)OCC(=O)NCc1ccccc1	/	/	/	.	/
Cc1nn(-c2ccccc2)c2nc(N)c(C#N)c(-c3ccc(F)cc3)c12	.	.	.	57.7	.
CC1Oc2cc3oc4c(O)c(O)ccc4c(=O)c3c(O)c2C1(C)C (centres undefined)	/	/	/	53	/
COc1cccc(C(=O)Oc2c(CN3CCOCC3)cc(Cl)c3cccnc23)c1	.	.	.	46	.
COc1ccc2c(c1)Cc1sc(NC(=O)c3ccco3)nc1-2	.	.	.	.	.
COCCNC(=O)c1onc(CSc2ccccc2C)c1C(=O)O	.	.	.	.	.
O=c1c2cc(-c3ccccc3)sc2nc2n1CCC2	.	68	.	/	.
COc1ccc(OC)c(N/C(C)=C/C(=O)c2ccccc2)c1	.	76	.	.	.
N#Cc1ccc(NN=Nc2ccccc2C#N)cc1	/	/	/	.	/
Cc1cc(O)c(C(=O)/C=C/c2ccc(Cl)cc2)c(=O)o1	/	/	/	69	.
Cc1ccc2nc(Nc3nc(C)cc(-c4ccccc4)n3)[nH]c(=O)c2c1	/	/	.	.	.
CCc1ccc2nc(N(CCCN(C)C)C(=O)c3ccc(S(=O)(=O)N4CCc5ccccc5C4)cc3)sc2c1	/	/	/	80	.
CNc1ccc(/C=C2\CSc3ccccc3C2=O)cc1[N+](=O)[O-]	.	55	.	.	.
O=c1c2c(nc3cc(-c4ccc(Cl)cc4)[nH]n13)CCS2	.	60	.	51	.
CCOC(=O)Cc1ccc(NC(=O)c2ccc(C(C)(C)C)cc2)cc1	.	54	.	.	.
Cc1ccc(-c2cc(C(=O)N/N=C/c3cccnc3)c3ccccc3n2)cc1C	/	/	/	61	/
CC1=C(SCc2ccccc2)C(=O)c2ccccc2C1=O	/	/	/	51	/
COC(=O)CSc1nsc(SCC(=O)OC)c1C#N	.	.	.	.	.
COCCCNC(=O)COC(=O)c1ccc(-c2nc3ccccc3s2)s1	.	.	.	.	.
Cc1cc(C(=O)CSc2n[nH]c(N)n2)c(C)n1-c1ccccc1	.	59	.	.	.
Cc1ccc(OCc2nc(-c3cccs3)no2)c([N+](=O)[O-])c1	.	60.9	.	.	.
SMILES	FLuc stim CS	FLuc inh counter	PPC-1+TRAIL kill	TRAIL sens C8	HSP90 refold inh
Cc1ccnc(SCC(=O)N2CCN(C(c3ccccc3)c3ccccc3)CC2)n1	.	.	.	.	16
COc1ccc2c(n1)Sc1nc3ccccc3nc1N2	/	/	.	77	.
CC(C)c1nnc(NC(=O)c2c(O)c3cccc4c3n(c2=O)CCC4)s1	.	.	.	60	.
CC(C)(C)S(=O)N1Cc2cc(C(=O)Nc3ccc(-c4ccccc4)cc3)nc(-c3cccc(-c4cc5ccccc5o4)c3)c2[C@@H]1CCO (some centres undefined)	/	/	/	.	/
CC(C)NC(=O)CN1CCC(c2ccccc2)C(O)C1 (centres undefined)	.	.	.	.	.
CCOC(=O)N1CCC(Nc2c(-c3ccc(C)cc3)c(=O)c2=O)CC1	.	.	.	60.2	.
CCCCN1C(=O)/C(=C/C=C2\Oc3ccccc3N2CC)SC1=S	.	.	.	.	.
Clc1ccc(Nc2nc(C3CC3)cs2)cc1	.	.	.	.	.
COc1ccccc1N1CCN(c2cc(N3CCCC3)nc(C)n2)CC1	.	.	.	.	.
CCCC[C@@H]1CNC(=O)C(=O)N1CCCCC1CCCCC1	/	/	/	.	/
O=C(/C(=C/c1ccc(Cl)cc1)c1nc2ccccc2[nH]1)c1ccccc1	.	.	.	78	.
Cc1ccc(/C=C/S(=O)(=O)NCc2ccc(F)cc2)cc1	.	.	.	.	.
COCOCCn1cc(CN2CCS(=O)(=O)N(Cc3ccc(-c4cccc(CO)c4)cc3)C(CC(C)C)C2=O)nn1 (centres undefined)	/	/	/	.	/
COc1cc(/C=C2\SC(=O)N(c3cccc(Cl)c3)C2=O)cc([N+](=O)[O-])c1O	.	.	.	.	.
CC(/C=N\NC(=O)c1cc(C)oc1C)=C\c1ccccc1	.	76	.	.	.
CCn1c(N)nc2c1c(=O)n(C)c(=O)n2C	.	.	.	.	.
CCNC(=S)NNC(=O)c1cc(-c2cccc(OCC)c2)nc2ccccc12	.	58	.	.	.
CCO[C@@H]1OC(C(=O)NCc2nc3ccccc3[nH]2)=C[C@H](c2cn(C(C)=O)c3ccccc23)[C@H]1CCCO	.	.	.	.	16
COc1cc(CNc2ncnc3c2ncn3[C@H]2CN(Cc3cccc4ccccc34)C[C@@H](CO)O2)cc(OC)c1OC	/	/	/	.	/
